The subject of data set [1] is Hepatitis B virus. Description: Antiviral activity against Hepatitis B virus infected in human 2.2.15 cells assessed as reduction of […] after 72 hrs by southern DNA hybridization method. The data set is classed as functional, organism-based. As to conditions: HepG2 2.2.15, 72 h.
Data set [2] can be described thus: Cytotoxicity against human Huh-7 cells by luminescence based cell viability assay.
In data set [3] the test system is MT2. The experiment in a line: Cytotoxicity against human MT2 cells after 5 days by colorimetry. The data set is classed as cell-based. As to conditions: MT2, 120 h. Summed up: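 Uninfected MT-2 cells coincubated with compounds for 5 days. Cytotoxicity by colorimetric quantitation.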
Data set [4] has as its system Human immunodeficiency virus 1. The experiment in a line: Antiviral activity against Human immunodeficiency virus 1 3B virus infected in human MT2 cells assessed as inhibition of virus-induced cytopathic effect by colorimetry. The data set is classed as functional, organism-based. A digest of the protocol:
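MT-2 cells, 1 × 10^3 per well in triplicate, infected with HIV-1 IIIB at 0.1 TCID50/cell and cultured with compounds. Viral CPE quantified by MTT colorimetry after 5 days to estimate EC50.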

Data set [5] relates to CCRF-CEM. The experiment in a line: Mitochondrial DNA toxicity in human CEM cells. The class given is cell-based. A digest of the protocol: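 CEM cell lysates slot-blotted and hybridized with an mtDNA-specific probe, then reprobed with an Alu probe as internal control. Bands quantified by autoradiography and densitometry.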
Data set [6] deals with Hepatitis C virus. Description: Antiviral activity against Hepatitis C virus genotype 1b Con1 infected in human Huh-luc/neo-ET replicon cells assessed as reduction of replicon luciferase signal after 72 hrs by luciferase reporter assay. The data set is classed as functional, organism-based, Hepacivirus hominis. A digest of the protocol: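 Replicon cells grown without G418, seeded at 5 × 10^3 per well, treated next day in duplicate with serial dilutions (DMSO control) at 37°C for 72 h. After a PBS wash, cells lysed in ice-cold passive lysis reagent and firefly luciferase RLU read as percent of compound-free control. EC50 by nonlinear regression of the dose-effect curve.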

Data set [7] in a line: Cytotoxicity against human HuH7 cells by luminescence based cell viability assay. Details: species or system Huh-7. A digest of the protocol:
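Exponentially growing Huh-7 cells seeded at 1 × 10^4 per well and incubated with compounds for 3 days. Viability read by CellTiter-Glo luminescence, used for dark compounds that interfere with methylene blue absorbance at 595 nm. CC50 derived.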

Data set [8] relates to Hepatitis C virus. Description: Antiviral activity against Hepatitis C virus genotype 1b Con1 infected in human Huh-luc/neo-ET replicon cells assessed as reduction of replicon luciferase signal after 72 hrs by luciferase reporter assay in presence of 40% fetal bovine serum. The data set is classed as functional, organism-based, Hepacivirus hominis. Summed up:
(§1)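 Huh-luc/neo-ET cells without G418, incubated with serially diluted compounds in medium containing 5%, 10%, 20% or 40% (vol/vol) FBS. Firefly luciferase read after 72 h. EC50 from dose-effect curves. The 0% value is a theoretical EC50 extrapolated from the plot of EC50 versus serum level. Means ± SD of three independent experiments.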

The test system of data set [9] is Hepatitis C virus. The experiment in a line: Antiviral activity against Hepatitis C virus genotype 1b Con1 infected in human Huh-luc/neo-ET replicon cells assessed as reduction of replicon luciferase signal after 72 hrs by luciferase reporter assay in presence of 20% fetal bovine serum. The class given is functional, organism-based, Hepacivirus hominis. A digest of the protocol: as §1

The subject of data set [10] is Hepatitis C virus. Description: Antiviral activity against Hepatitis C virus genotype 1b Con1 infected in human Huh-luc/neo-ET replicon cells assessed as reduction of replicon luciferase signal after 72 hrs by luciferase reporter assay in presence of 10% fetal bovine serum. The class given is functional, organism-based, Hepacivirus hominis. A digest of the protocol: as §1

Data set [11] deals with Hepatitis C virus. The experiment in a line: Antiviral activity against Hepatitis C virus genotype 1b Con1 infected in human Huh-luc/neo-ET replicon cells assessed as reduction of replicon luciferase signal after 72 hrs by luciferase reporter assay in presence of 0% fetal bovine serum. The class given is functional, organism-based, Hepacivirus hominis. Summed up:
as §1

Data set [12] deals with Hepatitis C virus. The experiment in a line: Antiviral activity against Hepatitis C virus genotype 1b Con1 infected in human Huh-luc/neo-ET replicon cells assessed as reduction of replicon luciferase signal after 72 hrs by luciferase reporter assay in presence of 5% fetal bovine serum. The class given is functional, organism-based, Hepacivirus hominis. Summed up:
as §1

The target of data set [13] is Cytochrome c (Homo sapiens, UniProt P99999). The experiment in a line: Binding affinity to Cytochrome C.
For data set [14], the system named is Hepatitis C virus. The experiment in a line: Antiviral activity against Hepatitis C virus genotype 2a JFH1 infected in human YSGR-JFH replicon cells assessed as inhibition of virus RNA level after 72 hrs by quantitative RT-PCR. The note with it: subtype 2a JFH1, 72 h. The class given is functional, organism-based, Hepacivirus hominis. A digest of the protocol: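 YSGR-JFH genotype 2a subgenomic replicon cells (maintained with 400 μg/ml G418), 1 × 10^5 per well, incubated with DMSO, serially varied compound, or IFN-α-2a for 72 h. HCV RNA by qRT-PCR normalized to β-actin, as percent of mock-treated control. Mean ± SD of three independent experiments.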

Sequence of Cytochrome c (P99999 whole entry): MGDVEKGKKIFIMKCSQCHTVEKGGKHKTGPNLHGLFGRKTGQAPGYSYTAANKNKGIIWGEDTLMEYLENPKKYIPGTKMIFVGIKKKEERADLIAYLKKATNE

In the case of `O=C(O)CNC(=O)c1ccc(-c2c3nc(c(-c4ccc(C(=O)NCC(=O)O)cc4)c4ccc([nH]4)c(-c4ccc(C(=O)NCC(=O)O)cc4)c4nc(c(-c5ccc(C(=O)NCC(=O)O)cc5)c5ccc2[nH]5)C=C4)C=C3)cc1`, the EC50 in data set [1] was over 10 µM; in data set [4] it was over 25 µM; in data set [6], 1800 nM. The figures for the CC50 in data set [2], in data set [3] and in [7] were 27 µM, 3.2 µM and over 50 µM, respectively. Also, the IC50 in data set [5] is 15 µM.

On to `O=C(O)c1cccc(-c2ccc(-c3c4nc(c(-c5ccc(-c6cccc(C(=O)O)c6)cc5)c5ccc([nH]5)c(-c5ccc(-c6cccc(C(=O)O)c6)cc5)c5nc(c(-c6ccc(-c7cccc(C(=O)O)c7)cc6)c6ccc3[nH]6)C=C5)C=C4)cc2)c1`, for which the results for the EC50 in data set [1], in data set [4] and in [6] were over 20 µM, over 25 µM and 764 nM, respectively. Moreover, the CC50 in data set [2] is 42.3 µM; in [3], over 25 µM; in data set [7], 13 µM. The midpoint of inhibition in data set [5], the IC50, lay at 22 µM.

With `O=C(O)c1ccc(-c2ccc(-c3c4nc(c(-c5ccc(-c6ccc(C(=O)O)cc6)cc5)c5ccc([nH]5)c(-c5ccc(-c6ccc(C(=O)O)cc6)cc5)c5ccc([nH]5)c(-c5ccc(-c6ccc(C(=O)O)cc6)cc5)c5nc3C=C5)C=C4)cc2)cc1`, the EC50 in data set [1] was over 10 µM; in data set [4] it was over 25 µM; in data set [8], 1480 nM; in data set [9] it was 1210 nM; in [10], 877 nM; in data set [11] it was 380 nM. Further, the EC50 in data set [6] is 877 nM; in data set [12], 633 nM. The CC50 in data set [2] worked out at 18.6 µM; in [3], 25 µM; in data set [7], 32.2 µM. This compound also displayed an IC50 in data set [5] of 6 µM. The compound further returned a Kd in data set [13] of 17000 nM.

For the compound `O=C(O)CNC(=O)c1ccc(-c2ccc(-c3c4nc(c(-c5ccc(-c6ccc(C(=O)NCC(=O)O)cc6)cc5)c5ccc([nH]5)c(-c5ccc(-c6ccc(C(=O)NCC(=O)O)cc6)cc5)c5nc(c(-c6ccc(-c7ccc(C(=O)NCC(=O)O)cc7)cc6)c6ccc3[nH]6)C=C5)C=C4)cc2)cc1`, the half-maximal effective concentration (EC50) in data set [1] is over 20 µM; in data set [4], 1.5 µM; in [6], 148 nM. Also, the results for the half-maximal cytotoxic concentration (CC50) in [2], in data set [3] and in data set [7] were over 50 µM, 13 µM and over 50 µM, respectively. In [5], this compound gave an IC50 of over 50 µM.

Regarding `COC(=O)[C@H](CC(=O)O)NC(=O)c1cc(C(=O)N[C@@H](CC(=O)O)C(=O)OC)cc(-c2ccc(-c3c4nc(c(-c5ccc(-c6cc(C(=O)N[C@@H](CC(=O)O)C(=O)OC)cc(C(=O)N[C@@H](CC(=O)O)C(=O)OC)c6)cc5)c5ccc([nH]5)c(-c5ccc(-c6cc(C(=O)N[C@@H](CC(=O)O)C(=O)OC)cc(C(=O)N[C@@H](CC(=O)O)C(=O)OC)c6)cc5)c5nc(c(-c6ccc(-c7cc(C(=O)N[C@@H](CC(=O)O)C(=O)OC)cc(C(=O)N[C@@H](CC(=O)O)C(=O)OC)c7)cc6)c6ccc3[nH]6)C=C5)C=C4)cc2)c1`, the results for the EC50 in [1], in [4] and in data set [6] were over 10 µM, 4.1 µM and 2500 nM, respectively. Also, the half-maximal cytotoxic concentration (CC50) in data set [3] was over 25 µM; in [7] it was 12.5 µM. The IC50 in [5] was found to be 10 µM. Further, the Kd in data set [13] was found to be 1700 nM.

Consider `O=C(O)CNC(=O)c1cc(C(=O)NCC(=O)O)cc(-c2ccc(-c3c4nc(c(-c5ccc(-c6cc(C(=O)NCC(=O)O)cc(C(=O)NCC(=O)O)c6)cc5)c5ccc([nH]5)c(-c5ccc(-c6cc(C(=O)NCC(=O)O)cc(C(=O)NCC(=O)O)c6)cc5)c5nc(c(-c6ccc(-c7cc(C(=O)NCC(=O)O)cc(C(=O)NCC(=O)O)c7)cc6)c6ccc3[nH]6)C=C5)C=C4)cc2)c1`, for which the 50% effective concentration (EC50) was over 10 µM in data set [1], 1.05 µM in data set [4] and over 12500 nM in data set [6]. In addition, the CC50 in data set [2] is over 50 µM; in [3] it was 15 µM; in data set [7] it was 12.5 µM. Further, the 50% inhibitory concentration (IC50) in data set [5] came to 12.5 µM.

For `O=C(O)c1cc(C(=O)O)cc(-c2c3nc(c(-c4cc(C(=O)O)cc(C(=O)O)c4)c4ccc([nH]4)c(-c4cc(C(=O)O)cc(C(=O)O)c4)c4nc(c(-c5cc(C(=O)O)cc(C(=O)O)c5)c5ccc2[nH]5)C=C4)C=C3)c1`, the cytotoxic concentration (CC50) in [2], in data set [3] and in data set [7] was over 50 µM in each case. Besides, the EC50 in data set [4] is over 100 µM; in data set [6] it was 13600 nM. This compound came in with an IC50 in data set [5] of 25 µM.

As for `O=C(O)c1ccc(-c2c3nc(c(-c4ccc(C(=O)O)cc4)c4ccc([nH]4)c(-c4ccc(C(=O)O)cc4)c4ccc([nH]4)c(-c4ccc(C(=O)O)cc4)c4nc2C=C4)C=C3)cc1`, the EC50 in data set [1] is over 10 µM; in data set [4], over 25 µM; in data set [8], 948 nM; in [9] it was 513 nM; in data set [10] it was 243 nM; in data set [11], 48.2 nM. In addition, the concentration for a half-maximal effect (EC50) in [6] was found to be 243 nM; in data set [12], 124 nM; in data set [14] it was 1900 nM. Besides, the CC50 is over 50 µM in data set [2], over 25 µM in data set [3] and over 50 µM in data set [7]. Moreover, the IC50 in data set [5] is over 50 µM. Moreover, in data set [13], the Kd amounted to 950 nM.

For the origin of these results see ChEMBL document CHEMBL1212775, “A novel class of meso-tetrakis-porphyrin derivatives exhibits potent activities against hepatitis C virus genotype 1b replicons in vitro” (Antimicrob Agents Chemother, 2010).
